Measurements taken from ChEMBL document CHEMBL3525931, “Stereoselective interaction of pantoprazole with ABCG2. II. In vitro flux analysis” (Drug Metab Dispos, 2012).

How the values were obtained:
[1] = molecular target: T1, Broad substrate specificity ATP-binding cassette transporter ABCG2 (Rattus norvegicus, UniProt Q80W57); assay: Observed permeability in MDCK2 cells expressing rat ABCG2 assessed as ABCG2-mediated apical to basolateral transport at 3 uM after 0.5 to 1 hrs by HPLC method; assay type: ADME, cell-based; details: mdck-ii
T1 sequence (Q80W57 whole entry): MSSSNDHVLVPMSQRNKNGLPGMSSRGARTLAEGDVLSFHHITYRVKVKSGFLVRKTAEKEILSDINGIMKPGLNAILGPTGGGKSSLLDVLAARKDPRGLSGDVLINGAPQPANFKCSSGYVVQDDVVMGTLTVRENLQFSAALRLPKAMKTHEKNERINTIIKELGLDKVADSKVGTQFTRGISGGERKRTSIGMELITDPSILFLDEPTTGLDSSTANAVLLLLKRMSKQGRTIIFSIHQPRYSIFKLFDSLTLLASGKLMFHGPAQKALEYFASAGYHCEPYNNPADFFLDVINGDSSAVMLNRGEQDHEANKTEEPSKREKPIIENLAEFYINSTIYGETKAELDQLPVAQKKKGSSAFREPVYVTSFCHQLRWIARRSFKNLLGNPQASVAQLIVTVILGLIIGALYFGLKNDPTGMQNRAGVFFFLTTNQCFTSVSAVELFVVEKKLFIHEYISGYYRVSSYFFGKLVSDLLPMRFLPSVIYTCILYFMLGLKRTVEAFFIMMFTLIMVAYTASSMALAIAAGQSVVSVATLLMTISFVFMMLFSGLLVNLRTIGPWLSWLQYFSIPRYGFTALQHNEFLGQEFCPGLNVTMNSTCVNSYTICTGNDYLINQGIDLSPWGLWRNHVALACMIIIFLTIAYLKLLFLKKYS
Summary of the method: (§1)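 Mock (empty pcDNA3.1) or rat Abcg2/human ABCG2-transfected MDCKII, G418-selected, seeded on 3.0-μm Transwell filters at 1.0×10^6 cells/well, grown 4 days to TEER >200 Ω·cm². Single isomer loaded apical or basolateral in serum-free Opti-MEM I with 0.2 μCi/ml [3H]mannitol, 37°C 5% CO2. Receiver sampled at 0.5 and 1 h. Quantified by HPLC-UV 290 nm. Permeability = initial rate/(area × donor concentration). Efflux ratio = B→A rate / A→B rate. n = 3, mean ± S.D.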

[2] = molecular target: T2, Broad substrate specificity ATP-binding cassette transporter ABCG2 (Homo sapiens, UniProt Q9UNQ0); assay: Observed permeability in MDCK2 cells expressing human ABCG2 assessed as ABCG2-mediated apical to basolateral transport at 30 uM after 0.5 to 1 hrs by HPLC method; assay type: ADME, cell-based; details: mdck-ii; summary of the method: as §1
T2 sequence (Q9UNQ0 whole entry): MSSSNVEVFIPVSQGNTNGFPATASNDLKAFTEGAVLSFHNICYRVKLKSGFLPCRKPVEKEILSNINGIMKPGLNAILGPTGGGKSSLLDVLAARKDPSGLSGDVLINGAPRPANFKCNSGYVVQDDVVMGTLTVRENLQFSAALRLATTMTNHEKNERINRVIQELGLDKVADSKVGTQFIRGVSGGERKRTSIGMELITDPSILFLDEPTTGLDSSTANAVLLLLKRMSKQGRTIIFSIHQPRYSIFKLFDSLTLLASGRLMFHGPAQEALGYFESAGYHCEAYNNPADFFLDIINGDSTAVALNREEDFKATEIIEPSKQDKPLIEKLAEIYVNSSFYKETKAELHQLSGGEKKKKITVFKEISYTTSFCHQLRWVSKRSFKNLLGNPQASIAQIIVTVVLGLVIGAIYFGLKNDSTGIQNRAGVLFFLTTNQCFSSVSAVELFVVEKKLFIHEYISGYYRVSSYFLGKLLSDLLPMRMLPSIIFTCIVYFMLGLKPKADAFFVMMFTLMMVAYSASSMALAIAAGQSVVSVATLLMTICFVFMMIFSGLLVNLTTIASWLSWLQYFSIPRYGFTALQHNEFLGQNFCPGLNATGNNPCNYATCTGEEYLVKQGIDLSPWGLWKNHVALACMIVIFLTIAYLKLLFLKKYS

[3] = molecular target: T2, Broad substrate specificity ATP-binding cassette transporter ABCG2; assay: Observed permeability in MDCK2 cells expressing human ABCG2 assessed as ABCG2-mediated apical to basolateral transport at 200 uM after 0.5 to 1 hrs by HPLC method; assay type: ADME, cell-based; details: mdck-ii; summary of the method: as §1
[4] = molecular target: T2, Broad substrate specificity ATP-binding cassette transporter ABCG2; assay: Observed permeability in MDCK2 cells expressing human ABCG2 assessed as ABCG2-mediated basolateral to apical transport at 50 uM after 0.5 to 1 hrs by HPLC method; assay type: ADME, cell-based; details: mdck-ii; summary of the method: as §1
ABCG2 [5] = molecular target: T3, ABCG2 (Homo sapiens, UniProt Q9UNQ0); assay: Asymmetry efflux ratio in MDCK2 cells expressing human ABCG2 assessed as ABCG2-mediated drug transport ratio at 200 uM after 0.5 to 1 hrs by HPLC method; assay type: ADME, cell-based; summary of the method: as §1
T3 sequence (Q9UNQ0 whole entry): T2 sequence (Q9UNQ0 whole entry)

[6] = molecular target: T1, Broad substrate specificity ATP-binding cassette transporter ABCG2; assay: Observed permeability in MDCK2 cells expressing rat ABCG2 assessed as ABCG2-mediated apical to basolateral transport at 30 uM after 0.5 to 1 hrs by HPLC method; assay type: ADME, cell-based; details: mdck-ii; summary of the method: as §1
[7] = molecular target: T1, Broad substrate specificity ATP-binding cassette transporter ABCG2; assay: Observed permeability in MDCK2 cells expressing rat ABCG2 assessed as ABCG2-mediated basolateral to apical transport at 50 uM after 0.5 to 1 hrs by HPLC method; assay type: ADME, cell-based; details: mdck-ii
Summary of the method: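 rAbcg2-transfected MDCKII monolayers seeded at 1.0×10^6 cells/well on 3.0-μm filters, grown 4 days to TEER >200 Ω·cm². Serum-free Opti-MEM I on both sides. Individual PAN isomer plus 0.2 μCi/ml [3H]mannitol loaded basolaterally, 37°C, 5% CO2. Receiver sampled at 0.5 and 1 h, PAN quantified by HPLC-UV 290 nm. P_obs = initial transfer rate/(area × initial donor concentration). Mean ± S.D., n = 3.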

[8] = molecular target: T1, Broad substrate specificity ATP-binding cassette transporter ABCG2; assay: Observed permeability in MDCK2 cells expressing rat ABCG2 assessed as ABCG2-mediated basolateral to apical transport at 200 uM after 0.5 to 1 hrs by HPLC method; assay type: ADME, cell-based; details: mdck-ii; summary of the method: as §1
ABCG2 [9] = molecular target: T4, ABCG2 (Rattus norvegicus, UniProt Q80W57); assay: Asymmetry efflux ratio in MDCK2 cells expressing rat ABCG2 assessed as ABCG2-mediated drug transport ratio at 200 uM after 0.5 to 1 hrs by HPLC method; assay type: ADME, cell-based; summary of the method: as §1
T4 sequence (Q80W57 whole entry): T1 sequence (Q80W57 whole entry)

[10] = Observed permeability in MDCK2 cells assessed as apical to basolateral transport at 30 uM after 0.5 to 1 hrs by HPLC method; assay type: ADME, cell-based, Canis lupus familiaris; details: dog, mdck-ii; summary of the method: as §1
[11] = Observed permeability in MDCK2 cells assessed as apical to basolateral transport at 3 to 200 uM after 0.5 to 1 hrs by HPLC method; assay type: ADME, cell-based, Canis lupus familiaris; details: dog, mdck-ii; summary of the method: as §1
[12] = Observed permeability in MDCK2 cells assessed as basolateral to apical transport at 10 uM after 0.5 to 1 hrs by HPLC method; assay type: ADME, cell-based, Canis lupus familiaris; details: dog, mdck-ii; summary of the method: as §1
[13] = Observed permeability in MDCK2 cells assessed as basolateral to apical transport at 50 uM after 0.5 to 1 hrs by HPLC method; assay type: ADME, cell-based, Canis lupus familiaris; details: dog, mdck-ii; summary of the method: as §1
[14] = Asymmetry efflux ratio in MDCK2 cells assessed as drug transport ratio at 50 uM after 0.5 to 1 hrs by HPLC method; assay type: ADME, cell-based, Canis lupus familiaris, MDCK-II; details: dog, MDCK; summary of the method: as §1
[15] = Asymmetry efflux ratio in MDCK2 cells assessed as drug transport ratio at 3 to 200 uM after 0.5 to 1 hrs by HPLC method; assay type: ADME, cell-based, Canis lupus familiaris, MDCK-II; details: dog, MDCK; summary of the method: as §1

SMILES | Papp [1] | Papp [2] | Papp [3] | Papp [4] | efflux ratio at 200 µM (ABCG2 [5]) | Papp [6] | Papp [7] | Papp [8] | efflux ratio at 200 µM (ABCG2 [9]) | Papp [10] | Papp [11] | Papp [12] | Papp [13] | efflux ratio at 50 µM [14] | efflux ratio at up to 200 µM [15]
COc1ccnc(C[S@@+]([O-])c2nc3cc(OC(F)F)ccc3[nH]2)c1OC | 12.8 uL/hr/cm2 | 43.6 uL/hr/cm2 | 126 uL/hr/cm2 | 195 uL/hr/cm2 | 1.42 | 33.5 uL/hr/cm2 | 194 uL/hr/cm2 | 162 uL/hr/cm2 | 1.29 | 110 uL/hr/cm2 | 121 uL/hr/cm2 | 121 uL/hr/cm2 | 135 uL/hr/cm2 | 1.09 | 1.04
COc1ccnc(C[S@+]([O-])c2nc3cc(OC(F)F)ccc3[nH]2)c1OC | 7.4 uL/hr/cm2 | 67.6 uL/hr/cm2 | 132 uL/hr/cm2 | 156 uL/hr/cm2 | 1 | 92.5 uL/hr/cm2 | 137 uL/hr/cm2 | 136 uL/hr/cm2 | 1.07 | 116 uL/hr/cm2 | 121 uL/hr/cm2 | 130 uL/hr/cm2 | 126 uL/hr/cm2 | 1.04 | 1.04
